# Laboratory results as given in PubChem BioAssay AID1325 (NMMLSC, 2008).
# The whole screen tested about 190,000 compounds, of which about 200 (0.11%) were called active. The entries come from a sample that favours actives as a whole. A number with no mark means an inactive call.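 Rule for the calls: active = inhibition above 80%; inactive = the rest.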
# Target: Broad substrate specificity ATP-binding cassette transporter ABCG2 (Homo sapiens) (UniProt Q9UNQ0)
# Test: blockers of JC-1 export by ABCG2 – multiplex with ABCB1, IgMXP3 cells, flow cytometry, primary screen (AID 1325);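 note: 0% = DMSO and 100% = nicardipine control wells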
# Conditions: JC-1 efflux, at 6.6 µM, active compounds read high
# Outline: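 Times: 10 min at 25 °C | Test system: Two drug-resistant human cell lines, ABCG2 and ABCB1 | Quantity: 3 million cells/mL final, two lines in 1:1 ratio | Signal: Flow cytometry, 530 nm JC-1 signal | Dosing: Compound at 6.6 µM | Controls: Nicardipine and DMSO wells | Reagent: JC-1 as fluorescent efflux pump substrate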
# Chain of Broad substrate specificity ATP-binding cassette transporter ABCG2 (Homo sapiens) (Q9UNQ0 whole entry, looked up): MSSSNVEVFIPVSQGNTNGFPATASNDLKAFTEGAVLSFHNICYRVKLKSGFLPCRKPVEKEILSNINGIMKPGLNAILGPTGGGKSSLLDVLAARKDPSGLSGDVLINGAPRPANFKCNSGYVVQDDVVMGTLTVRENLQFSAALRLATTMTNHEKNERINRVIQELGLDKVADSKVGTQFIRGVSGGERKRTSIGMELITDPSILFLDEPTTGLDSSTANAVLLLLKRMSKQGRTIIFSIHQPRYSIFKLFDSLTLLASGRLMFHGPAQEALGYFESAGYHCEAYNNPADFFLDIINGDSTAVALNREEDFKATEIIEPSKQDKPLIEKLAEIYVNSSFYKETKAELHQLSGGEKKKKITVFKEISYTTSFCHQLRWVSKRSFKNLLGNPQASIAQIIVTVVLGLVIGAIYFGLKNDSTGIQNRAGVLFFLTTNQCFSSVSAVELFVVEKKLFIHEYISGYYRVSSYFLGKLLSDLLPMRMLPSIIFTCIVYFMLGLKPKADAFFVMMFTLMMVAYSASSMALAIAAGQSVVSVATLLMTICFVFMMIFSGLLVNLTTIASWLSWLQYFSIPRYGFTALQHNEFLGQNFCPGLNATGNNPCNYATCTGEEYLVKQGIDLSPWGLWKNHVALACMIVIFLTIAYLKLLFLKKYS
row,SMILES,inhibition
1,Cc1ccc(-c2nc3ccccc3c(=O)n2-c2ccc(Br)cn2)cc1,4.52%
2,Cc1cc(OCc2cc(C(=O)O)oc2C)c2c3c(c(=O)oc2c1)CCCC3,-0.16%
3,COc1ccc(-c2nn(CCC#N)cc2C(=O)O)cc1,12.1%
4,CN(C)C(=O)Oc1cc(=O)n2c3c(cccc13)CCC2,8.26%
5,COC(=O)COc1cc(C)cc2oc(=O)c3c(c12)CCCC3,85.8% (active)
